MC4R barr agon – agonists of human melanocortin 4 receptor (MC4R) beta-arrestin; P32245; U2OS MC4R beta-arrestin complementation, luminescence; percent of melanotan II response, DMSO zero; activation, % at 8.9 µM; actives 0.98% (n = 360,000); AID 540308;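 active means activation above a per-plate cutoff, the mean activation of sample wells on that plate plus 3 SD, cut at about 8% in these data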
Target sequence (P32245 whole entry, looked up): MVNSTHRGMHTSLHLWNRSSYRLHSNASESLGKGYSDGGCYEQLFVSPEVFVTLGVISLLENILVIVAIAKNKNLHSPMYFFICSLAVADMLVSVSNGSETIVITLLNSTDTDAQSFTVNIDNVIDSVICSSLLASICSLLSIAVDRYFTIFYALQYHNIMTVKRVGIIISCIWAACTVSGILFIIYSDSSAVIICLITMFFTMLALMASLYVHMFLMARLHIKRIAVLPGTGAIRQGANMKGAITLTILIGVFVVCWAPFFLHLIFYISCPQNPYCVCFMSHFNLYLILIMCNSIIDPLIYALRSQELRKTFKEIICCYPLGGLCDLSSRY
aDG glyco act – alpha-DG glycosylation activation; AID 624168; actives 0.22% (n = 360,000); activation, % at 10 µM; Pro5-aDG cells, alpha-DG glycosylation AlphaScreen (IIH6); 0% Pro5, 100% B10-LARGE cell signal;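 active means activation of at least 8% versus controls, or a plate z-score of at least 8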;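 further: Pro5 are CHO cells carrying HIG-tagged alpha-DG that lacks glycosylation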
TAG inh – triacylglycerol accumulation inhibition; inhibition, % at 12.5 µM; actives 0.66% (n = 230,000); H9c2 cells, Nile Red lipid (TAG) fluorescence; cells loaded with 200 µM oleic acid;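 active means pattern-corrected inhibition of lipid staining of at least 50% with the nuclear-stain viability signal not falling by more than 50%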;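 further: 0% = DMSO wells and 100% = triacsin C control wells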
NTR1 ag – agonists of human neurotensin receptor NTR1; NTR1-U2OS beta-arrestin-GFP spot imaging, agonist mode; P30989; actives 0.17% (n = 330,000); activation, % at 20 µM; AID 493036;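 active means activation at or above 40% of the spot to cytoplasm intensity ratio, with at least 20 cells analyzed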;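 further: 0% = DMSO without peptide and 100% = 100 nM NTR1 peptide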
Target sequence (P30989 whole entry, looked up): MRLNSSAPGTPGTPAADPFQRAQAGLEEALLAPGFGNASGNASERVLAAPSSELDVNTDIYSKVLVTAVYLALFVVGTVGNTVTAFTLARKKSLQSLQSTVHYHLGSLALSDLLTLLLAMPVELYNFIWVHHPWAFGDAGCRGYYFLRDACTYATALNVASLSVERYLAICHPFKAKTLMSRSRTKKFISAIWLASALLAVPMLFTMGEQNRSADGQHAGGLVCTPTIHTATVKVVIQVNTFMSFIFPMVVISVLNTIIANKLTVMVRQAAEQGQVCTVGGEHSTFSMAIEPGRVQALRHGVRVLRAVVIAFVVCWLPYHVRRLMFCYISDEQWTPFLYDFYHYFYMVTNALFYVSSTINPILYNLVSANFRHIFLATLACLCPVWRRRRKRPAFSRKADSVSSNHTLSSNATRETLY
MC4R antagonist – blocks human MC4R cAMP signaling. AID 540295. inhibition, % at 6.5 µM. actives 0.48% (n = 360,000). MC4R-expressing cells, MTII-stimulated cAMP, LANCE TR-FRET;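 active means inhibition above its plate's cutoff, the mean of tested wells on that plate plus 3 SD, cut at about 29% in these data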;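 further: 0% = Melanotan II alone and 100% = Melanotan II plus saturating MCL0020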
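material = U2OS cells stably expressing human melanocortin 4 receptor (MC4R) | also added = Melanotan II challenge | dosing = single nominal compound dose of 6.5 µM | detection = TR-FRET with Eu-cAMP and labeled anti-cAMP, 671 nm | replication = singlicate | timing = compound 30 min, challenge 1 h, detection 1 h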
TbMetRS inhib – Trypanosoma brucei MetRS inhibition; actives 0.4% (n = 360,000); purified T. brucei MetRS, ATP depletion, Kinase-Glo luminescence; inhibition, % at 11.9 µM;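 active means inhibition above a per-plate cutoff of the control wells' mean inhibition plus 3 SD, cut at about 5.5% in these data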;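 further: 0% = DMSO wells median and 100% = median of wells with control inhibitor compound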
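assay system = parasite MetRS enzyme | timing = 15 min preincubation, 2 h reaction, all 25 °C | evaluation = percent inhibition relative to median high and low control wells | medium = HEPES buffer containing pyrophosphatase, BSA, spermine, DTT | compound = single dose, 11.9 µM final nominal, 0.9% final DMSO | detection = Kinase-Glo luminescence, ATP depletion format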
MC4R barr ag – human MC4R beta-arrestin agonism confirmation. activation, % at 8.9 µM. actives 31% (n = 2,400). shares compounds with MC4R barr agon. U2OS MC4R beta-arrestin recruitment, luminescence; scaled DMSO 0%, Melanotan II 100%. AID 602192;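 active means mean activation across replicates above the hit cutoff set in the earlier primary screen, cut at about 8% in these data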
MOR DOR agonist – counter-screen for MC4R agonists: agonists of mu-delta opioid heterodimer; actives 5.8% (n = 2,400); shares compounds with MC4R barr agon; U2OS PathHunter beta-arrestin, beta-gal luminescence; percent of deltorphin B response, DMSO zero; AID 602194; activation, % at 9.2 µM;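 active means mean activation across replicates exceeds the hit threshold derived in the earlier primary screen, cut at about 18% in these data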;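 further: 100% = deltorphin B at 0.9 µM final and 0% = DMSO alone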
An asterisk follows results filed as active; · = no result given. Only some compounds are listed: those with a hit (about 2.4% of all), similar ones and a draw of the others.

SMILES | MC4R barr agon | aDG glyco act | TAG inh | NTR1 ag | MC4R antagonist | TbMetRS inhib | MC4R barr ag | MOR DOR agonist
Cc1cc(C(C)(C)CC(C)(C)C)ccc1OCCOCC[N+](C)(C)Cc1ccccc1 | 25.3* | -0.4 | 120.2 | 20.3 | 10.7 | -0.9 | 36.9* | 29.3*
CC(O)(c1cccc(F)c1)c1nc(-c2cc(F)cc(F)c2)cs1 (configuration not stated) | 2.8 | 0.5 | -8.8 | · | 9.5 | -0.1 | · | ·
COc1ccc(C=C2SC(=S)N(CCCN3CCOCC3)C2=O)c(OC)c1 | 15.0* | 0.9 | -9.1 | · | 6.8 | -0.2 | 4.9 | 21.0*
CCc1cc(C(=O)Cc2cnn(-c3ccccc3)c2)c(O)cc1O | 22.0* | -0.1 | · | 10.2 | -7.1 | -1.6 | 7.7 | 5.1
CC(=O)Nc1cc(-c2cccnc2)cn2c(-c3cccc(C(F)(F)F)c3)cnc12 | 28.4* | 0.7 | 20.3 | · | 5.5 | -0.2 | 28.9* | 2.1
O=C(Cc1cnn(-c2ccccc2)c1)c1ccc(O)c(O)c1O | -4.4 | -0.2 | -8.4 | -0.4 | -5.6 | 0.1 | · | ·
O=C(CN1CCOCC1)Nc1ncc(Cc2ccccc2Cl)s1 | -1.6 | -0.1 | · | -0.2 | 5.2 | -0.2 | · | ·
O=C(CSc1ncnc2nc[nH]c12)Nc1nnc(SCc2ccc(Cl)c(Cl)c2)s1 | 16.2* | 0.2 | 1.7 | -1.2 | 14.5 | 0.2 | 5.8 | 2.2
OC(COc1ccc(F)cc1Cl)CN1CCC(Cc2ccccc2)CC1 (configuration not stated) | 11.1* | 0.4 | · | 5.2 | 2.6 | 0.9 | 9.3* | 10.9
CCOC(=O)c1cc(C(=O)NC(C)c2ccccc2)c(=O)[nH]c1C (configuration not stated) | 1.3 | 0.0 | -4.0 | 0.7 | 11.1 | -0.2 | · | ·
OC[C@@H]1CN(Cc2ccco2)C[C@H](n2cnc3c(N4CCOCC4)ncnc32)O1 | 3.5 | 0.1 | 2.0 | · | 10.8 | -0.1 | · | ·
O=C(CC[C@H]1O[C@@H](n2ccc(=O)[nH]c2=O)[C@H](O)[C@@H]1O)N[C@@H](Cc1ccccc1)C(=O)NCC1CCCCC1 | · | -0.2 | · | · | · | -0.4 | · | ·
C/C(=C\C=C(C#N)C#N)c1cc(C#N)c(N)o1 | 14.1* | -0.1 | · | -1.3 | -15.1 | 0.3 | 57.0* | 20.2*
Cc1c(NC(=S)NC(=O)c2ccc(-c3ccc(Cl)cc3)o2)cccc1C(=O)O | 1.6 | 0.2 | -12.9 | -1.5 | 21.7 | 0.1 | · | ·
Cc1cc(-n2nnc3ccccc32)nc2ccccc12 | 18.0* | 0.4 | · | 7.3 | -2.8 | -1.3 | -0.6 | 2.3
CCOC(=O)CS(=O)(=O)c1nc(-c2ccccc2)cc(C(F)(F)F)n1 | -4.3 | -0.8 | 21.1 | 1.6 | 13.1 | 0.0 | · | ·
CCCc1nc2ccc(C)cn2c1Cc1ccc(OC)cc1C | · | 0.3 | · | · | · | -1.0 | · | ·
CCCCn1nnnc1C(c1cc2ccccc2o1)N1CCN(c2ncccc2C#N)CC1 (configuration not stated) | · | -0.1 | · | · | · | -0.1 | · | ·
O=C1COc2ccc(S(=O)(=O)N3CCN(c4cccc(C(F)(F)F)c4)CC3)cc2N1 | 11.0* | 1.1 | · | 4.1 | 10.3 | -0.3 | 2.8 | 7.2
O=C(CCCCn1c(=O)c2ccccc2n(Cc2ccc(Cl)cc2)c1=O)NCc1ccco1 | 11.6* | 0.2 | · | 8.0 | -4.2 | -1.2 | 0.0 | 4.4
COC(=O)c1c(NC(=O)CSc2ncnc3ccccc23)sc(C)c1C | 14.6* | 0.2 | -13.3 | 36.4 | -4.2 | -0.3 | 1.5 | 1.9
COc1ccc(Cl)cc1NC(=O)Cc1c(F)cccc1Cl | 15.0* | 0.1 | · | 5.8 | 1.5 | -0.3 | -2.6 | 2.2
Nc1ccc(S(=O)(=O)Nc2nccc(/C=C/c3ccc(Cl)cc3)n2)cc1 | 21.3* | 0.1 | · | -0.1 | 5.0 | 0.7 | -0.8 | 2.5
Cc1ccccc1CNC(=O)c1csc([C@@H]2C[C@H](O)[C@@H](CO)O2)n1 | 2.2 | 0.1 | 12.9 | · | 3.6 | -0.3 | · | ·
CCOc1cc(N2CCOCC2)c(OCC)cc1NC(=O)c1cc(-c2ccco2)nc2ccccc12 | 13.8* | -0.6 | · | 22.9 | 13.1 | -0.2 | 9.2* | 14.7
SMILES | MC4R barr agon | aDG glyco act | TAG inh | NTR1 ag | MC4R antagonist | TbMetRS inhib | MC4R barr ag | MOR DOR agonist
CC1(C(=O)NS(=O)(=O)c2cccc(F)c2)CCN1C(=O)CC1CCCCC1 (configuration not stated) | -0.8 | -0.3 | 3.4 | · | 11.2 | -0.3 | · | ·
C=CCn1c(-c2ccccc2)nc2nc3ccccc3nc21 | -1.6 | 0.8 | -11.3 | 0.9 | -3.2 | -0.6 | · | ·
CC(C)(C)NC(=O)C1C(c2ccc(C(F)(F)F)cc2)=Nc2ccccc2N1C(=O)c1cccc(C(F)(F)F)c1 (configuration not stated) | · | -0.1 | · | · | · | -0.9 | · | ·
COc1ccc(CCCNC(=O)C2Cc3c(-c4cccc(NC(C)=O)c4)ccnc3O2)cc1 (configuration not stated) | -1.3 | 0.3 | -7.8 | · | -14.8 | 0.2 | · | ·
N#Cc1cc(-c2ccc(Cl)cc2)cnc1Sc1ccc(F)cc1 | 18.5* | -0.1 | · | 6.0 | 1.1 | 0.0 | 5.2 | 4.6
Cc1ccc(OCC(=O)Nc2ccc3c4c(cccc24)CC3)c(C)c1 | 6.7 | -0.2 | -14.2 | 6.7 | -6.0 | -0.5 | · | ·
COc1ccc(OCC(=O)Nc2cccc(NC(=O)COc3ccc(OC)cc3)n2)cc1 | 13.4* | 0.2 | · | 3.7 | 1.2 | -0.7 | 5.4 | 25.8*
CN(C)CCCNC(=O)c1ccc(-c2nc(-c3ccc(Cl)cc3)cs2)cc1 | 15.7* | -0.7 | · | -5.3 | 17.4 | -0.2 | 56.4* | 6.3
CCOc1ccc(NC(=O)c2cccs2)c([N+](=O)[O-])c1 | 18.0* | -0.3 | -2.0 | 3.4 | -3.0 | -0.1 | 1.6 | 9.2
NC(=O)c1c(NC(=O)c2ccccc2)sc2c1CCN(Cc1ccccc1)C2 | 12.3* | 0.5 | -31.1 | 3.1 | 11.3 | -0.6 | 2.1 | 6.9
Cc1noc(C)c1NC(=O)N1C[C@H](O)COC[C@H]2O[C@@H](CC(=O)NCC3CCCCC3)CC[C@@H]21 | · | -0.1 | · | · | · | -0.1 | · | ·
COC(=O)c1cc(=O)n(Cc2ccc3c(c2)OCO3)c(=Nc2ccc(F)cc2)s1 | -0.2 | -0.1 | 16.1 | 4.9 | 4.5 | -0.3 | · | ·
COc1ccc(-c2cc(NC=O)c3ncc(-c4cccc(C(F)(F)F)c4)n3c2)c(OC)c1 | 20.4* | 0.3 | -3.9 | · | -26.7 | -0.2 | 12.9* | 0.9
Cc1csc2c(=O)sc(NC(=O)c3ccco3)nc12 | -0.7 | -0.1 | 0.6 | 1.1 | -2.6 | -0.7 | · | ·
